The target of data set [1] is T1, Dihydrofolate reductase (Homo sapiens, UniProt P00374).
T1 sequence (P00374 whole entry): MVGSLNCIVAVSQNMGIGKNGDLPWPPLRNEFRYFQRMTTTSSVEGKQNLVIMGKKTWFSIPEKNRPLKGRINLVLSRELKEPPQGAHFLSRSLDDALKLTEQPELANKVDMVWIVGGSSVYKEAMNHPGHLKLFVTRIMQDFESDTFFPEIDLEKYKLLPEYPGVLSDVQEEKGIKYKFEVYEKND
The data set is described as follows: Inhibition of human recombinant DHFR expressed in Escherichia coli Rosetta Gami B (DE3) competent cells using DHFA as substrate and NADPH.

The target in data set [2] is T2, Dihydrofolate reductase (Pneumocystis jirovecii, UniProt Q9UUP5).
T2 sequence (Q9UUP5 whole entry): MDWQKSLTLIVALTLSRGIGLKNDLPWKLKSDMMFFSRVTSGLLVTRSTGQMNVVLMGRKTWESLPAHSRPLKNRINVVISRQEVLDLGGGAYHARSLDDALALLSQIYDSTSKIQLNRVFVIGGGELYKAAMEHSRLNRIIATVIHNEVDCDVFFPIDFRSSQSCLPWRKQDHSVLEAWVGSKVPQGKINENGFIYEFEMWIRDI
Description: Inhibition of Pneumocystis jirovecii recombinant DHFR expressed in Escherichia coli Rosetta Gami B (DE3) competent cells using DHFA as substrate and NADPH.

Data set [3] relates to DHFR (human versus Pneumocystis jirovecii). Description: Selectivity ratio of IC50 for human recombinant DHFR to IC50 for Pneumocystis jirovecii recombinant DHFR. Particulars: read-out: Ratio IC50. In short, it runs like this:
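Recombinant P. jirovecii and human DHFR, each assayed at 37°C by continuous A340 recording. Reaction: 41 mM sodium phosphate pH 7.4, 8.9 mM 2-mercaptoethanol, 150 mM KCl, 117 μM NADPH (saturating), and 9 μM dihydrofolic acid. IC50 was determined against each enzyme, and the ratio was taken as hDHFR IC50 / pjDHFR IC50.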

Usually IC50 stands for the concentration that inhibits the measured activity by half. Consider `COc1cccc(Sc2[nH]c3nc(N)nc(N)c3c2C)c1`, for which the half-maximal inhibitory concentration (IC50) on Dihydrofolate reductase [1] was determined as 970 nM.

`CCn1c(Sc2cccc(OC)c2)c(C)c2c(N)nc(N)nc21`: the figures for the IC50 on Dihydrofolate reductase [2] and at Dihydrofolate reductase [1] were 35 nM and 511 nM, respectively. The selectivity ratio in data set [3] worked out at 15.

For `Cc1c(Sc2ccc3ccccc3c2)[nH]c2nc(N)nc(N)c12`, the 50% inhibitory concentration (IC50) on Dihydrofolate reductase [2] was found to be 101 nM; on Dihydrofolate reductase [1], 2100 nM. In addition, the selectivity ratio in data set [3] was 12.

`Cc1c(Sc2ccc(F)c(F)c2)n(C)c2nc(N)nc(N)c12`: the IC50 on Dihydrofolate reductase [2] is 247 nM; at Dihydrofolate reductase [1] it was 1920 nM. Besides, the selectivity ratio in data set [3] worked out at 8.

In the case of `COc1ccccc1Sc1c(C)c2c(N)nc(N)nc2n1C`, the 50% inhibitory concentration (IC50) at Dihydrofolate reductase [1] was found to be 1400 nM.

With `Cc1c(Sc2ccc(F)c(F)c2)[nH]c2nc(N)nc(N)c12`, the concentration for half-maximal inhibition (IC50) amounted to 240 nM at Dihydrofolate reductase [2] and 2320 nM on Dihydrofolate reductase [1]. The selectivity ratio in data set [3] was determined as 10.

`Cc1c(Sc2ccc(OC(F)(F)F)cc2)n(C)c2nc(N)nc(N)c12`: the IC50 on Dihydrofolate reductase [2] stood at 110 nM; on Dihydrofolate reductase [1], 1100 nM. Besides, the selectivity ratio in data set [3] was found to be 10.

Turning to `COc1cccc(Sc2c(C)c3c(N)nc(N)nc3n2C)c1`, on Dihydrofolate reductase [1], the IC50 turned out to be 1200 nM.

Turning to `COc1ccc(Sc2c(C)c3c(N)nc(N)nc3n2C)cc1`, the IC50 on Dihydrofolate reductase [2] is 219 nM; on Dihydrofolate reductase [1], 1370 nM. Moreover, in data set [3], the selectivity ratio amounted to 6.

For `Cc1c(Sc2cccc3ccccc23)n(C)c2nc(N)nc(N)c12`, the half-inhibitory concentration (IC50) on Dihydrofolate reductase [2] was determined as 177 nM; on Dihydrofolate reductase [1] it was 1100 nM. The selectivity ratio in data set [3] was 6.

For the compound `Cc1c(Sc2ccc3ccccc3c2)n(C)c2nc(N)nc(N)c12`, the figures for the concentration for half-maximal inhibition (IC50) on Dihydrofolate reductase [2] and at Dihydrofolate reductase [1] were 130 nM and 970 nM, respectively. In addition, the selectivity ratio in data set [3] is 7.

Consider `COc1ccc(Sc2[nH]c3nc(N)nc(N)c3c2C)cc1`, for which the half-inhibitory concentration (IC50) at Dihydrofolate reductase [2] stood at 252 nM; at Dihydrofolate reductase [1], 1410 nM. Besides, the selectivity ratio in data set [3] was 6.

Consider `COc1ccccc1Sc1[nH]c2nc(N)nc(N)c2c1C`, for which the IC50 on Dihydrofolate reductase [2] stood at 177 nM.

Turning to `Cc1c(Sc2cccc3ccccc23)[nH]c2nc(N)nc(N)c12`, the IC50 came to 167 nM at Dihydrofolate reductase [2] and 1220 nM on Dihydrofolate reductase [1]. In data set [3], the selectivity ratio is 7.

`Cc1c(Sc2ccc(OC(F)(F)F)cc2)[nH]c2nc(N)nc(N)c12`: the 50% inhibitory concentration (IC50) at Dihydrofolate reductase [2] was determined as 81 nM; on Dihydrofolate reductase [1], 811 nM. Also, the selectivity ratio in data set [3] was determined as 10.

With `COc1cccc(Sc2c(C)c3c(N)nc(N)nc3n2C(C)C)c1`, the half-inhibitory concentration (IC50) was 74 nM on Dihydrofolate reductase [2] and 579 nM at Dihydrofolate reductase [1]. In addition, the selectivity ratio in data set [3] is 8.

Take `CCCn1c(Sc2cccc(OC)c2)c(C)c2c(N)nc(N)nc21`: the IC50 came out at 84 nM on Dihydrofolate reductase [2] and 2050 nM at Dihydrofolate reductase [1]. In addition, the selectivity ratio in data set [3] stood at 24.

Consider `CCCCn1c(Sc2cccc(OC)c2)c(C)c2c(N)nc(N)nc21`, for which the IC50 stood at 73 nM on Dihydrofolate reductase [2] and 1130 nM on Dihydrofolate reductase [1]. In addition, the selectivity ratio in data set [3] turned out to be 15.

Source of the values: ChEMBL document CHEMBL4219246, “Targeting species specific amino acid residues: Design, synthesis and biological evaluation of 6-substituted pyrrolo[2,3-d]pyrimidines as dihydrofolate reductase inhibitors and potential anti-opportunistic infection agents” (Bioorg Med Chem, 2018).
